Screens: PubChem, Johns Hopkins Ion Channel Center
hERG rescue = shields human hERG channel from block by proarrhythmic agents; Q12809; CHO-hERG, FluxOR thallium flux, dofetilide IC70 present; activation (rescue from dofetilide block), less the hit threshold, % at 10 µM; 310,000 compounds, 0.51% hits;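 active means activation above the mean of controls blocked by dofetilide plus 5 SD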;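 further: thallium influx through hERG after potassium depolarization seen as dye fluorescence rise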
KCNQ1 pot = human KCNQ1 channel potentiation or activation | P51787 | CHO-K1 KCNQ1, thallium flux FluxOR fluorescence; hits give high values | B-score at 10 µM | 310,000 compounds, 0.35% hits;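 active means fluorescence ratio B-score, a plate-corrected score, at least three library SD, with initial intensity B-score within 5 SD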
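Assay system: stable KCNQ1 CHO-K1 line; medium: assay buffer, equal DMSO in all wells; timing: 90 min dye loading and 20 min compound exposure, both at room temperature; technique: kinetic FluxOR thallium fluorescence, 10-s 1-Hz baseline, 110-s post-stimulus read; read-out basis: B score of baseline-normalized fluorescence ratio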
KCNK3 inh = human KCNK3 channel inhibition, primary screen; O14649; CHO-KCNK3 thallium flux, FluxOR fluorescence; hits give low values; B-score at 10 µM; AID 602410; 340,000 compounds, 0.84% hits;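 active means B-score under library mean minus 4 SD, starting fluorescence ratio at most library mean plus 5 SD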;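 further: more negative B-score means stronger inhibition of thallium flux through KCNK3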
KCNK9 inh = human KCNK9 channel inhibition. HEK293 KCNK9, FluxOR thallium flux fluorescence; hits give low values. B-score at 10 µM. 310,000 compounds, 1.2% hits. AID 488922;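 active means ratio B-score over 3 SD below the library mean, with starting fluorescence within 5 SD of its mean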;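 further: negative B-score means less thallium flux so channel inhibition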
Target sequence (Q9NPC2 whole entry, looked up): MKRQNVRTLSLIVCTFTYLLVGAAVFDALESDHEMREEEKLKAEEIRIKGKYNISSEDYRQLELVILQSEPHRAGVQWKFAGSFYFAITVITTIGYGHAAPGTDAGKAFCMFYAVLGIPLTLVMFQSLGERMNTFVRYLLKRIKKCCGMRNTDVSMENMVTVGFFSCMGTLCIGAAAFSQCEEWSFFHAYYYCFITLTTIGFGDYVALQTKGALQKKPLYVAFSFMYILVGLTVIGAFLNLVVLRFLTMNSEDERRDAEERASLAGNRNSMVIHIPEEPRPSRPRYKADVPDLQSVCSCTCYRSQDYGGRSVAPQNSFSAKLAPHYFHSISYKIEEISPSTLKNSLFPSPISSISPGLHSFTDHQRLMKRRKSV
KCNQ1 inh = blocks the human KCNQ1 potassium channel; P51787; CHO-K1 KCNQ1, FluxOR thallium flux fluorescence; hits give high values; B-score at 10 µM; 310,000 compounds, 1.3% hits;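 active means compounds whose thallium flux B-score, printed positive for inhibition, exceeds three library SD while starting fluorescence stays within three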;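 further: channel opened by potassium depolarization with thallium stimulus after 20 min compound exposure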
Kir21 inh = blocks the mouse Kir2.1 inward-rectifier potassium channel; HEK293-Kir2.1, FluxOR thallium flux fluorescence; hits give low values; B-score at 10 µM; 310,000 compounds, 0.85% hits; AID 1672;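 active means fluorescence ratio B-score at or below minus 3 SD of library scores, with starting-brightness B-score within 2 SD, cut at about -4.2 in these data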;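 further: channel flux triggered by added potassium and thallium sulfate stimulus; B-score of peak minus minimum fluorescence over baseline after thallium stimulus; more negative B-score means stronger Kir2.1 block with less thallium influx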
KCNK9 inh conf = human KCNK9 inhibitor confirmation; 4,900 compounds, 43% hits; HEK293 KCNK9 cells, FluxOR thallium flux fluorescence; inhibition, % at 10 µM; AID 492992; shares compounds with KCNK9 inh;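 active means thallium signal inhibited by more than 5 SD of the compound-free buffer control wells, on both duplicate plates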;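 further: 0% = assay buffer control wells without compound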
Kir2-1 spec = tests whether KCNK9 modulators also affect mouse Kir2.1. shares compounds with KCNK9 inh. Kir2.1 cells, FluxOR thallium flux fluorescence. inhibition, % at 10 µM. 4,900 compounds, 4% hits. AID 492993;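 active means thallium signal drop more than 5 SD beyond the mean of the no-compound control wells, seen in both duplicate plates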;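 further: signal is fluorescence rise after thallium addition divided by baseline fluorescence; plate controls were assay buffer only for no effect and full block by chlorpromazine control for full effect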
KCNK9 uninduced = second check of KCNK9 modulator effects in non-induced HEK293 cells; AID 492997; FluxOR thallium flux; shares compounds with KCNK9 inh; 4,900 compounds, 40% hits; inhibition, % at 10 µM;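 active means thallium signal drop beyond 5 SD of the untreated control mean, on both duplicate plates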;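 further: plate controls were buffer only IC0 wells for no effect and SID17386958 at its maximal inhibitory level for full effect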
KCNK3 confirm = confirmation of human KCNK3 two-pore domain potassium channel inhibitors; shares compounds with KCNK3 inh; CHO-KCNK3 thallium flux, FluxOR fluorescence; 0% buffer, 100% carvedilol maximal block; ratio percent of control, % at 10 µM; 2,400 compounds, 99% hits; AID 651638;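 active means ratio percent of control, averaged over triplicates, above buffer control mean plus 5 SD, cut at about 64% in these data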;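 further: ratio is the fluorescence rise from min to max over baseline after thallium stimulus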
KCNK3 uninduced = activity in cells without induced KCNK3 expression; shares compounds with KCNK3 inh; non-induced KCNK3 parental cells, FluxOR thallium flux; hits give low values; thallium flux ratio (lower = more inhibition) at 10 µM; 2,400 compounds, 40% hits;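 active means thallium flux ratio, averaged over three wells, more than 5 SD below the buffer control mean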;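 further: host cells are CHO cells without KCNK3 induction; ratio is peak minus trough fluorescence over baseline then normalized to buffer controls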
An asterisk follows results filed as active; i = inactive; . = not tested or not shown. Hits are enriched below; roughly 3.7% of the tested compounds scored in any of these assays.

SMILES	hERG rescue	KCNQ1 pot	KCNK3 inh	KCNK9 inh	KCNQ1 inh	Kir21 inh	KCNK9 inh conf	Kir2-1 spec	KCNK9 uninduced	KCNK3 confirm	KCNK3 uninduced
CC(C)Oc1cccc(C(=O)C2CCCN(C(=O)c3ccnn3C)C2)c1 (stereo not drawn)	-12.6	i	-10.5*	i	i	1.14	i	i	i	97.7*	i
Cn1cccc1/C=C1\CCC/C(=C\c2cccn2C)C1=O	-36.2	i	-12*	-9.56*	14*	-8.56	77.5%*	60.5%*	i	0.0	i
CC(C)c1cccc(C(C)C)c1NC(=O)COC(=O)C1=COCCO1	-5.3	i	i	i	i	0.89	.	.	.	.	.
CC(C)N(C(=S)Nc1cccc(C(F)(F)F)c1)C(C)c1ccccn1 (stereo not drawn)	-10.7	i	-10.7*	-17*	12*	1.35	77.0%*	i	44.5%*	133.0*	0.119*
Cc1nnc(SCC(=O)Nc2sc3c(c2C(=O)c2ccccc2)CCCC3)s1	-7.8	i	i	i	i	-2.05	i	i	i	.	.
Cc1ccc(C)c(-c2csc(N/N=C/c3ccco3)n2)c1	-6.8	i	-11.3*	-8.92*	i	-1.68	38.5%*	i	27.0%*	114.7*	0.157*
O=C1CC(N2CCN(S(=O)(=O)c3cccc(C(F)(F)F)c3)CC2)C(=O)N1Cc1ccccc1 (stereo not drawn)	-3.6	i	i	i	i	-0.1	i	i	i	.	.
COc1nnc(-c2ccc(N3CCCCC3)c(NC(=O)C3CCCCC3)c2)c2ccccc12	-15.3	i	-11*	-14.9*	12*	-0.4	51.5%*	i	i	125.3*	0.141*
Clc1ccc2[nH]c3c(NCCN4CCOCC4)ncnc3c2c1	-16.8	i	i	i	i	-1.15	.	.	.	.	.
O=C(C1=C[C@@H](c2ccc(Br)cc2)C[C@@H](OCc2ccc(CO)cc2)O1)N1CCN(Cc2ccccc2)CC1	-10.0	i	i	i	i	-0.56	.	.	.	.	.
CC(=O)Nn1cnc2c(c1=O)C1(CCCC1)Cc1ccccc1-2	.	.	i	.	.	.	.	.	.	.	.
Cc1cc(C)c2nc(NNC(=O)c3ccc(S(=O)(=O)N4CCCCC4)cc3)sc2c1	-12.2	i	i	i	i	0.09	i	i	i	.	.
CN(C)S(=O)(=O)N1CCCC(C(=O)c2ccc(-c3ccccc3)c(F)c2)C1 (stereo not drawn)	-59.4	i	-10.8*	-8.38*	i	0.16	30.5%*	i	45.0%*	118.7*	i
COCCn1c(SCCOc2ccccc2)nc2ccccc2c1=O	-11.2	i	-9.03*	-10.7*	i	-2.28	37.5%*	i	46.5%*	114.3*	0.143*
CC(C)(c1ccccc1)c1ccc(OCCn2cnc3ccccc3c2=O)cc1	-9.8	i	-13.3*	i	i	-0.77	i	i	40.0%*	72.7*	0.149*
N#CC1=C(N)n2c(s/c(=C\c3cccs3)c2=O)=C(C#N)C1c1cccs1 (stereo not drawn)	-8.7	i	-9.44*	-11.1*	i	1.21	26.5%*	i	39.0%*	96.0*	0.154*
COC(=O)C1=C(C)N=C2SC(C#N)=C(N)N2C1c1ccc(OCc2ccccc2)cc1 (stereo not drawn)	-5.6	i	-9.91*	-16.6*	i	-2.39	74.0%*	i	52.0%*	96.7*	0.149*
COCC(C)n1c(SCc2ccc(OC)c(F)c2)nc2ccccc2c1=O (stereo not drawn)	-12.8	i	-11.2*	-18*	i	0.12	76.0%*	i	49.5%*	115.7*	i
